Experimental data as given in ChEMBL document CHEMBL3621132, “Discovery of diazepane amide DORAs and 2-SORAs enabled by exploration of isosteric quinazoline replacements” (Bioorg Med Chem Lett, 2015).
The source made the active and inactive calls. The calls are words filed in the database; no cut-off is given here.

Tests used:
[1] = target: T1, Orexin receptor type 2 (Homo sapiens, UniProt O43614); test: Antagonist activity at human orexin 2 receptor expressed in CHO cells assessed as inhibition of orexin-A-induced intracellular calcium level after 60 mins by FLIPR assay; assay type: functional, cell-based
T1 sequence (O43614 whole entry): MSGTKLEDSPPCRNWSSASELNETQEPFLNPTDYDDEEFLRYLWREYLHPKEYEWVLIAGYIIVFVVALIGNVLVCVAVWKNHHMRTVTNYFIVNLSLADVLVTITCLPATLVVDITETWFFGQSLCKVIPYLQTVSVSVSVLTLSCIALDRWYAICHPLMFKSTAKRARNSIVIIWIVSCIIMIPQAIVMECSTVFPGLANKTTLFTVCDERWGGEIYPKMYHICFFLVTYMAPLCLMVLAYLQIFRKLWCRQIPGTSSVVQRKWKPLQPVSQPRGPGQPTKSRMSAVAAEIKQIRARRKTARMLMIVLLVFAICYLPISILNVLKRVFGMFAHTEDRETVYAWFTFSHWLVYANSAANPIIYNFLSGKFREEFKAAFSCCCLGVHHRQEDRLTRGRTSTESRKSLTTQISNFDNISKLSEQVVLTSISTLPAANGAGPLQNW

[2] = target: Orexin receptor type 1 (Homo sapiens) (UniProt O43613); test: Binding affinity to human orexin 1 receptor expressed in CHO cells after 3 hrs by radioligand binding assay
[3] = target: Orexin receptor type 2 (Homo sapiens) (UniProt O43614); test: Antagonist activity at human orexin 2 receptor expressed in CHO cells assessed as inhibition of orexin-A-induced intracellular calcium level after 60 mins by FLIPR assay; conditions: 1 h
[4] = target: Orexin receptor type 2 (Homo sapiens) (UniProt O43614); test: Binding affinity to human orexin 2 receptor expressed in CHO cells after 3 hrs by radioligand binding assay
[5] = Clearance in dog at 0.125 mg/kg, iv; assay type: ADME, organism-based, Canis lupus familiaris; conditions: in vivo
How it was run: (§1)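 Intravenous PK in rat (2 mg/kg) and dog (0.125 or 0.5 mg/kg), vehicle 100% DMSO, n = 2. Clearance, Vdss and half-life were determined.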

[6] = species on record: Homo sapiens; test: Selectivity ratio of IC50 for human orexin 1 receptor Ile408-Val mutant to IC50 for human orexin 2 receptor
[7] = tested on: Liver microsome; test: Bioactivation of compound in human liver microsomes assessed as AUC of GSH-adduct formation at 10 uM after 60 mins by HRMS analysis relative to labetalol; conditions: 1 h
[8] = tested on: Liver microsome; test: Bioactivation of compound in rat liver microsomes assessed as AUC of GSH-adduct formation at 10 uM after 60 mins by HRMS analysis relative to labetalol; conditions: 1 h
[9] = AUC in satellite rat sleep model at 30 mg/kg, po; assay type: ADME, organism-based; conditions: in vivo
How it was run: (§2)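 Satellite rats from the sleep study were given 30 mg/kg orally as the free base in 20% Vitamin E TPGS in water (n = 3). Plasma AUC, Cmax and Tmax were measured over the sleep experiment.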

[10] = Tmax in satellite rat sleep model at 30 mg/kg, po; assay type: ADME, organism-based; conditions: in vivo; how it was run: as §2
[11] = Cmax in satellite rat sleep model at 30 mg/kg, po; assay type: ADME, organism-based; set-up: dose 30 mg/kg, route oral; conditions: in vivo; how it was run: as §2
[12] = tested on: Rattus norvegicus; test: Anti-insomnia activity in rat sleep model assessed as reduction of active wake at 30 mg/kg, po up to 2 hrs; assay type: functional, organism-based
[13] = tested on: Rattus norvegicus; test: Anti-insomnia activity in rat sleep model assessed as increase in slow wave at 30 mg/kg, po up to 2 hrs; assay type: functional, organism-based
[14] = tested on: Rattus norvegicus; test: Anti-insomnia activity in rat sleep model assessed as increase in REM sleep at 30 mg/kg, po up to 2 hrs; assay type: functional, organism-based
[15] = species on record: Rattus norvegicus; test: Ex vivo receptor occupancy at human OX2R expressed in transgenic rat at plasma concentration of 0.35 uM; assay type: functional
[16] = Plasma protein binding in dog; assay type: ADME, cell-free, Canis lupus familiaris; conditions: read-out: PPB (converted)
[17] = Plasma protein binding in rat; assay type: ADME, cell-free; conditions: read-out: PPB (converted)
[18] = Plasma protein binding in human; assay type: ADME, cell-free; conditions: read-out: PPB (converted)
[19] = Apparent permeability of the compound assessed […] by cell based assay; assay type: physicochemical
[20] = Lipophilicity, log D of the compound by HPLC analysis; assay type: physicochemical
[21] = Clearance in rat at 2 mg/kg, iv; assay type: ADME, organism-based; conditions: in vivo; how it was run: as §1
[22] = Volume of distribution at steady state in rat at 2 mg/kg, iv; assay type: ADME, organism-based; conditions: in vivo, read-out: Vdss; how it was run: as §1
[23] = Half life in rat at 2 mg/kg, iv; assay type: ADME, organism-based; conditions: in vivo; how it was run: as §1
[24] = Volume of distribution at steady state in dog at 0.125 mg/kg, iv; assay type: ADME, organism-based, Canis lupus familiaris; conditions: in vivo, read-out: Vdss; how it was run: as §1
[25] = Half life in dog at 0.125 mg/kg, iv; assay type: ADME, organism-based, Canis lupus familiaris; conditions: in vivo; how it was run: as §1
[26] = AUC in rat at 10 mg/kg, po; assay type: ADME, organism-based; conditions: in vivo
[27] = Tmax in rat at 10 mg/kg, po; assay type: ADME, organism-based; conditions: in vivo
How it was run: (§3)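 Rats were dosed orally at 10 mg/kg in 100% PEG200 (n = 2), as the free base or the hydrochloride salt. AUC, Tmax, Cmax and bioavailability (F) were derived from plasma levels.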

[28] = Cmax in rat at 10 mg/kg, po; assay type: ADME, organism-based; set-up: dose 10 mg/kg, route oral; conditions: in vivo; how it was run: as §3
[29] = Oral bioavailability in rat at 10 mg/kg; assay type: ADME, organism-based; conditions: in vivo; how it was run: as §3
[30] = AUC in dog at 3 mg/kg, po; assay type: ADME, organism-based, Canis lupus familiaris; conditions: in vivo
[31] = Tmax in dog at 3 mg/kg, po; assay type: ADME, organism-based, Canis lupus familiaris; conditions: in vivo
How it was run: (§4)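 Oral dosing in dogs at 3 mg/kg as the free base in 20% Vitamin E TPGS in water (n = 2). AUC, Tmax, Cmax and oral bioavailability were determined from plasma.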

[32] = Cmax in dog at 3 mg/kg, po; assay type: ADME, organism-based, Canis lupus familiaris; set-up: dose 3 mg/kg, route oral; conditions: in vivo; how it was run: as §4
[33] = Oral bioavailability in dog at 3 mg/kg; assay type: ADME, organism-based, Canis lupus familiaris; conditions: in vivo; how it was run: as §4
[34] = Oral bioavailability in satellite rat sleep model at 30 mg/kg; assay type: ADME, organism-based; conditions: in vivo; how it was run: as §2
[35] = species on record: Rattus norvegicus; test: Ex vivo receptor occupancy at human OX2R expressed in transgenic rat at plasma concentration of 1 uM; assay type: functional
[36] = Tmax in mouse at 300 mg/kg, po; assay type: ADME, organism-based; conditions: in vivo
How it was run: (§5)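 Mice were dosed orally at 300 mg/kg as the free base in 20% Vitamin E TPGS in water, during the active phase of the sleep study. Cmax and Tmax were taken from plasma.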

[37] = Cmax in mouse at 300 mg/kg, po; assay type: ADME, organism-based; set-up: dose 300 mg/kg, route oral; conditions: in vivo; how it was run: as §5
[38] = Volume of distribution at steady state in dog at 0.5 mg/kg, iv; assay type: ADME, organism-based, Canis lupus familiaris; conditions: in vivo, read-out: Vdss; how it was run: as §1
[39] = Half life in dog at 0.5 mg/kg, iv; assay type: ADME, organism-based, Canis lupus familiaris; conditions: in vivo; how it was run: as §1
[40] = Clearance in dog at 0.5 mg/kg, iv; assay type: ADME, organism-based, Canis lupus familiaris; conditions: in vivo; how it was run: as §1
[41] = tested on: P-glycoprotein; test: Permeability of the compound assessed as human p-glycoprotein-mediated permeability ratio from basolateral to apical direction; assay type: ADME; conditions: not told
[42] = tested on: P-glycoprotein; test: Permeability of the compound assessed as rat p-glycoprotein-mediated permeability ratio from basolateral to apical direction; assay type: ADME; conditions: not told

C[C@@H]1CCN(c2ncc(C(F)(F)F)c(Cl)n2)CCN1C(=O)c1ccccc1-n1nccn1
IC50 [1]: 88 nM
Ki [2]: 5.1 nM
IC50 [3]: 88 nM

COc1nc(N2CC[C@@H](C)N(C(=O)c3cc(C)ccc3-n3nccn3)CC2)ncc1C
IC50 [1]: 31 nM
Ki [4]: 0.6 nM
Ki [2]: 14 nM
IC50 [3]: 31 nM

Cc1ccc(-n2nccn2)c(C(=O)N2CCN(c3ncc(C(F)(F)F)c(Cl)n3)CC[C@H]2C)c1
IC50 [1]: 140 nM
clearance [5]: 15 mL/min/kg
Ki [4]: 0.6 nM
Ki [2]: 0.7 nM
IC50 [3]: 140 nM

Cc1cnc(Cl)nc1N1CC[C@@H](C)N(C(=O)c2ccccc2-n2nccn2)CC1
IC50 [1]: 42 nM
Ki [4]: 2.6 nM
Ki [2]: 760 nM

Cc1nc(N2CC[C@@H](C)N(C(=O)c3ccccc3-n3nccn3)CC2)ncc1C(F)(F)F
IC50 [1]: 19 nM
clearance [5]: 5 mL/min/kg
Ki [2]: 11 nM
IC50 [3]: 19 nM

C[C@@H]1CCN(c2nc(Cl)ncc2Cl)CCN1C(=O)c1ccccc1-n1nccn1
IC50 [1]: 25 nM
Ki [4]: 1.1 nM
Ki [2]: 850 nM

Cc1ncc(C(F)(F)F)c(N2CC[C@@H](C)N(C(=O)c3ccccc3-n3nccn3)CC2)n1
IC50 [1]: 88 nM
Ki [4]: 31 nM
Ki [2]: 4200 nM
IC50 [3]: 88 nM

COc1ncc(C(F)(F)F)c(N2CC[C@@H](C)N(C(=O)c3ccccc3-n3nccn3)CC2)n1
Ratio IC50 [6]: 7
IC50 [1]: 245 nM

Cc1ccc(-n2nccn2)c(C(=O)N2CCN(c3nc4cc(Cl)ccc4o3)CC[C@H]2C)c1 [SUVOREXANT]
Activity [7]: > 95%
Activity [8]: > 95%

C[C@@H]1CCN(c2ncc3cc(F)ccc3n2)CCN1C(=O)c1ccccc1-n1nccn1
clearance [5]: 3 mL/min/kg
AUC [9]: 4.5 µM·h
Tmax [10]: 1.3 h
Cmax [11]: 2000 nM
Activity [12]: Active
Activity [13]: Active
Activity [14]: Active
Activity [15]: 90%

Cc1ccc(-n2nccn2)c(C(=O)N2CCN(c3ncc(C(F)(F)F)c(C)n3)CC[C@H]2C)c1
IC50 [1]: 85 nM
clearance [5]: 10 mL/min/kg
Ki [4]: 0.5 nM
Ki [2]: 1.6 nM

C[C@@H]1CCN(c2nc(Cl)ncc2C(F)(F)F)CCN1C(=O)c1ccccc1-n1nccn1
IC50 [1]: 72 nM
Ki [2]: 1100 nM
IC50 [3]: 72 nM

COc1nc(N2CC[C@@H](C)N(C(=O)c3cc(C)ccc3-n3nccn3)CC2)ncc1C(F)(F)F
fraction unbound [16]: 0.005
fraction unbound [17]: 0.05
fraction unbound [18]: 0.04
IC50 [1]: 27 nM
clearance [5]: 3 mL/min/kg
Papp [19]: 28 ×10⁻⁶ cm/s
logD [20]: 3.4
clearance [21]: 37 mL/min/kg
Vd [22]: 2.5 L/kg
half-life [23]: 1.1 h
Vd [24]: 0.4 L/kg
half-life [25]: 2.4 h
AUC [26]: 0.6 µM·h
Tmax [27]: 3 h
Cmax [28]: 200 nM
bioavailability [29]: 8%
AUC [30]: 9.9 µM·h
Tmax [31]: 0.6 h
Cmax [32]: 2300 nM
bioavailability [33]: 23%
AUC [9]: 5.5 µM·h
Tmax [10]: 0.8 h
Cmax [11]: 2500 nM
bioavailability [34]: 19%
Activity [12]: Active
Activity [13]: Active
Activity [14]: Active
Activity [35]: 83%
Ki [2]: 1.5 nM
IC50 [3]: 27 nM

COc1nc(N2CC[C@@H](C)N(C(=O)c3ccccc3-n3nccn3)CC2)ncc1C(F)(F)F
IC50 [1]: 21 nM
clearance [5]: 3 mL/min/kg
Ki [4]: 0.7 nM
Ki [2]: 6.3 nM
IC50 [3]: 21 nM

Cc1ccc(-n2nccn2)c(C(=O)N2CCN(c3ncc(Cl)c(C)n3)CC[C@H]2C)c1
IC50 [1]: 20 nM
clearance [5]: 9 mL/min/kg
Ki [2]: 6.1 nM
IC50 [3]: 20 nM

Cc1ncc(Cl)c(N2CC[C@@H](C)N(C(=O)c3ccccc3-n3nccn3)CC2)n1
Tmax [36]: 1 h
Cmax [37]: 18000 nM
Vd [38]: 0.8 L/kg
half-life [39]: 0.9 h
clearance [40]: 15 mL/min/kg
fraction unbound [16]: 0.05
fraction unbound [17]: 0.12
fraction unbound [18]: 0.05
IC50 [1]: 48 nM
efflux ratio [41]: 0.7
efflux ratio [42]: 1.5
Papp [19]: 34 ×10⁻⁶ cm/s
logD [20]: 2.8
clearance [21]: 118 mL/min/kg
Vd [22]: 7 L/kg
half-life [23]: 3.2 h
AUC [26]: 1.2 µM·h
Tmax [27]: 0.4 h
Cmax [28]: 900 nM
bioavailability [29]: 35%
AUC [30]: 1.8 µM·h
Tmax [31]: 0.4 h
Cmax [32]: 1300 nM
bioavailability [33]: 19%
Ki [4]: 3.6 nM
Ki [2]: 1800 nM

Cc1ccc(-n2nccn2)c(C(=O)N2CCN(c3ncc(C)c(Cl)n3)CC[C@H]2C)c1
IC50 [1]: 28 nM
clearance [5]: 8 mL/min/kg
Ki [4]: 0.4 nM
Ki [2]: 3.9 nM
IC50 [3]: 28 nM

Cc1ncc(C)c(N2CC[C@@H](C)N(C(=O)c3ccccc3-n3nccn3)CC2)n1
IC50 [1]: 82 nM
Ki [2]: 3600 nM
